Experimental data published in ChEMBL document CHEMBL3124923, “Isolation, structure elucidation, and biological activity of altersolanol P using Staphylococcus aureus fitness test based genome-wide screening” (2014).
In brackets after ≈: the same amount, converted by molar mass. Activity calls are given as the source filed them. The rule behind the calls is not given here.

Tests used:
Assay type in all cases: functional
Pseudomonas aeruginosa = assay: Antimicrobial activity against Pseudomonas aeruginosa
Staphylococcus aureus [1] = assay: Antimicrobial activity against Staphylococcus aureus
Candida albicans = assay: Antimicrobial activity against Candida albicans MY 1055 after 20 hrs by 2-fold serial broth dilution method; settings: MY 1055, 20 h
Outline: (§1)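 MIC for each strain determined following the NCCLS (now CLSI) method, using 2-fold serial dilution of the compound. For the S. aureus Smith strain, MIC was also run with 50% human serum in the medium.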

Staphylococcus aureus [2] = assay: Antimicrobial activity against Staphylococcus aureus Smith MB 2865 after 20 hrs by 2-fold serial broth dilution method in presence of 50 % human serum; settings: for MIC: Smith MB 2865, 20 h; outline: as §1
Enterococcus faecalis = assay: Antimicrobial activity against vancomycin-sensitive Enterococcus faecalis CL 8516 after 20 hrs by 2-fold serial broth dilution method; settings: CL 8516, 20 h
Outline: (§2)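 MIC read following the NCCLS (now CLSI) method, using 2-fold serial dilutions of test compound against each strain.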

Haemophilus influenzae = assay: Antimicrobial activity against Haemophilus influenzae MB 4572 after 20 hrs by 2-fold serial broth dilution method; settings: MB 4572, 20 h; outline: as §1
Escherichia coli [3] = assay: Antimicrobial activity against Escherichia coli MB 5746 harboring envA/tolC gene after 20 hrs by 2-fold serial broth dilution method; settings: MB 5746, 20 h; outline: as §2
Bacillus subtilis = assay: Antimicrobial activity against Bacillus subtilis MB 964 after 20 hrs by 2-fold serial broth dilution method; settings: MB 964, 20 h; outline: as §1
Streptococcus pneumoniae [4] = assay: Antimicrobial activity against Streptococcus pneumoniae CL 2883 grown in iso sensitet medium after 20 hrs by 2-fold serial broth dilution method; settings: CL 2883, 20 h; outline: as §1
Streptococcus pneumoniae [5] = assay: Antimicrobial activity against Streptococcus pneumoniae CL 2883 grown in 2.5 % lysed horse blood medium after 20 hrs by 2-fold serial broth dilution method; settings: CL 2883, 20 h; outline: as §1
Staphylococcus aureus [6] = assay: Antimicrobial activity against Staphylococcus aureus Smith MB 2865 after 20 hrs by 2-fold serial broth dilution method; settings: Smith MB 2865, 20 h; outline: as §1
Escherichia coli [7] = assay: Antimicrobial activity against wild-type Escherichia coli MB 2884 after 20 hrs by 2-fold serial broth dilution method; settings: MB 2884, 20 h; outline: as §1

Compound	MIC (Pseudomonas aeruginosa) [µg/mL]	MIC (Staphylococcus aureus [1]) [µg/mL]	also measured
CC1(C)S[C@@H]2[C@H](NC(=O)Cc3ccccc3)C(=O)N2[C@H]1C(=O)O [PENICILLIN G]	–	–	MIC (Enterococcus faecalis): 4 µg/mL (≈ 12 µM); MIC (Candida albicans): > 64 µg/mL; MIC (Haemophilus influenzae): 0.06 µg/mL (≈ 0.179 µM); MIC (Escherichia coli [3]): 8 µg/mL (≈ 23.9 µM); MIC (Bacillus subtilis): < 0.06 µg/mL; MIC (Streptococcus pneumoniae [4]): < 0.015 µg/mL; MIC (Streptococcus pneumoniae [5]): < 0.015 µg/mL; MIC (Staphylococcus aureus [2]): 0.12 µg/mL; MIC (Staphylococcus aureus [6]): < 0.06 µg/mL
COc1cc(O)c2c(c1)C(=O)C1=C(C2=O)[C@H](O)[C@H](O)[C@@](C)(O)[C@@H]1O	12.5 (≈ 37.2 µM)	12.5 (≈ 37.2 µM)	–
COc1cc(O)c2c(c1)C(=O)C1=C(C2=O)[C@H](O)[C@@H](O)[C@@](C)(O)[C@@H]1O [ALTERSOLANOL A]	12.5 (≈ 37.2 µM)	12.5 (≈ 37.2 µM)	–
COc1cc(O)c2c(c1)C(=O)[C@H]1C[C@](C)(O)[C@H](O)C[C@@H]1[C@H]2O [ALTERSOLANOL J]	12.5 (≈ 40.5 µM)	12.5 (≈ 40.5 µM)	–
C[C@@]1(O)CCC2=C(C(=O)c3cccc(O)c3C2=O)[C@@H]1O	–	2 (≈ 7.29 µM)	MIC (Enterococcus faecalis): 1 µg/mL (≈ 3.65 µM); MIC (Candida albicans): 8 µg/mL (≈ 29.2 µM); MIC (Haemophilus influenzae): 2 µg/mL (≈ 7.29 µM); MIC (Escherichia coli [3]): 32 µg/mL (≈ 117 µM); MIC (Escherichia coli [7]): > 64 µg/mL; MIC (Bacillus subtilis): 2 µg/mL (≈ 7.29 µM); MIC (Streptococcus pneumoniae [4]): 4 µg/mL (≈ 14.6 µM); MIC (Streptococcus pneumoniae [5]): 8 µg/mL (≈ 29.2 µM); MIC (Staphylococcus aureus [2]): > 64 µg/mL; MIC (Staphylococcus aureus [6]): 4 µg/mL (≈ 14.6 µM)

More lines, main results first:

MIC (Pseudomonas aeruginosa) [µg/mL]	MIC (Staphylococcus aureus [1]) [µg/mL]	Compound	also measured
12.5 (≈ 37.2 µM)	12.5 (≈ 37.2 µM)	COc1cc(O)cc2c1C(=O)C1=C(C2=O)[C@@H](O)[C@](C)(O)[C@H](O)[C@H]1O	–
12.5 (≈ 38.5 µM)	12.5 (≈ 38.5 µM)	COc1cc(O)c2c(c1)C(=O)[C@@H]1[C@H](C[C@@H](O)[C@@](C)(O)[C@@H]1O)[C@H]2O [ALTERSOLANOL K]	MIC (Candida albicans): 8 µg/mL (≈ 24.7 µM); Activity (Staphylococcus aureus [2]): Active
12.5 (≈ 39 µM)	12.5 (≈ 39 µM)	COc1cc(O)c2c(c1)C(=O)C1=C(C[C@@H](O)[C@@](C)(O)[C@@H]1O)C2=O [ALTERSOLANOL C]	–
12.5 (≈ 39 µM)	12.5 (≈ 39 µM)	COc1cc(O)c2c(c1)C(=O)C1=C(C[C@H](O)[C@@](C)(O)[C@@H]1O)C2=O	–
12.5 (≈ 37.2 µM)	12.5 (≈ 37.2 µM)	COc1cc(O)cc2c1C(=O)C1=C(C2=O)[C@H](O)[C@](C)(O)[C@H](O)[C@H]1O	–
12.5 (≈ 37.4 µM)	12.5 (≈ 37.4 µM)	COc1cc(O)c2c(c1)C(=O)C1=C(C2=O)[C@H](C)[C@@H](O)[C@@](C)(O)[C@@H]1O	–
12.5 (≈ 41.1 µM)	12.5 (≈ 41.1 µM)	COc1cc(O)c2c(c1)C(=O)C1=C(C[C@@H](O)[C@@](C)(O)C1)C2=O [ALTERSOLANOL B]	–
